Source: ChEMBL document CHEMBL1828551, “Synthesis, biochemical and molecular modelling studies of antiproliferative azetidinones causing microtubule disruption and mitotic catastrophe” (Eur J Med Chem, 2011)
Calls of active or inactive are those of the source. The rule behind the calls is not given here.

Columns and labels:
MDA-MB-231 [1] = assay: Antiproliferative activity against ER-independent human MDA-MB-231 cells after 72 hrs by MTT assay; assay type: functional, cell-based; settings: MDA-MB-231, 72 h
Method in brief: (§1)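 Cells seeded at 2.5×10^4 cells/mL, held 24 h at 37°C, then dosed from ethanol stocks over 1 nM–100 μM for 72 h; vehicle 1% v/v ethanol. MTT added to 1 mg/mL final, 2 h in dark at 37°C, DMSO solubilisation 20 min RT, absorbance read. Viability set relative to untreated controls; IC50 from % viability vs concentration. Triplicate wells, ≥3 experiments, mean ± SEM. MCF-7 grown in MEM with 10% FBS, 2 mM glutamine and 1% non-essential amino acids; MDA-MB-231 grown in DMEM with 10% FBS and 2 mM glutamine.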

MCF7 [2] = assay: Antiproliferative activity against ER expressing human MCF7 cells after 72 hrs by MTT assay; assay type: functional, cell-based; settings: MCF7, 72 h; method in brief: as §1
MDA-MB-231 [3] = assay: Antiproliferative activity against ER-independent human MDA-MB-231 cells assessed as cell death at 10 uM after 72 hrs by LDH assay
MCF7 [4] = assay: Cell cycle arrest in human MCF7 cells assessed as appearance of polyploidy at 500 nM after 48 hrs by propidium iodide staining based flow cytometric analysis (reference value: 8.33+/-2.5%); assay type: functional
MCF7 [5] = assay: Antimitotic activity in human MCF7 cells assessed as mitotic catastrophe at 500 nM after 16 hrs using DAPI staining based immunofluorescence analysis; assay type: functional, cell-based
Method in brief: (§2)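 MCF-7 cells seeded at 1×10^5 per well on chamber glass slides, exposed 16 h (vehicle 1% v/v ethanol). Permeabilised with 0.1% Triton X-100 in PBS, fixed in methanol 30 min at -20°C, blocked in 5% BSA. Stained with DM1A anti-tubulin (1:20, 1 h RT), then FITC rabbit anti-mouse (1:200, 1 h RT). Mounted with DAPI and imaged by confocal microscopy; three separate experiments.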

MCF7 [6] = assay: Effect on microtubule network in human MCF7 cells assessed as microtubule depolymerization at 500 nM after 16 hrs by confocal microscopic analysis; assay type: functional, cell-based; method in brief: as §2
Bos taurus = organism: Bos taurus; assay: Inhibition of bovine tubulin polymerization at 10 uM after 60 mins by spectrophotometric analysis
Method in brief: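 Purified bovine brain tubulin in G-PEM buffer (80 mM PIPES pH 6.9, 0.5 mM MgCl2, 1 mM EGTA, 1 mM GTP, 10.2% glycerol) was mixed with drug at 10 μM or 1% ethanol vehicle. Assembly was started by warming from 4 to 37°C and turbidity read at 340 nm every 30 s for 60 min at 37°C. Run in triplicate.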

MCF7 [7] = assay: Cell cycle arrest in human MCF7 cells assessed as accumulation at S phase at 500 nM after 48 hrs by propidium iodide staining based flow cytometric analysis (reference value: 8.77+/-0.9%); assay type: functional
MCF7 [8] = assay: Cell cycle arrest in human MCF7 cells assessed as accumulation at G2/M phase at 500 nM after 48 hrs by propidium iodide staining based flow cytometric analysis (reference value: 52.02+/-5.9%); assay type: functional
MCF7 [9] = assay: Cell cycle arrest in human MCF7 cells assessed as accumulation at sub-G1 phase at 500 nM after 48 hrs by propidium iodide staining based flow cytometric analysis (reference value: 1.65+/-0.38%); assay type: functional
MCF7 [10] = assay: Cell cycle arrest in human MCF7 cells assessed as accumulation at G1 phase at 500 nM after 48 hrs by propidium iodide staining based flow cytometric analysis (reference value: 60.22+/-3.1%); assay type: functional
MCF7 [11] = assay: Antiproliferative activity against ER expressing human MCF7 cells assessed as cell death at 10 uM after 72 hrs by LDH assay
MCF7 [12] = assay: Effect on microtubule network in human MCF7 cells assessed as microtubule depolymerization at 100 nM after 16 hrs by confocal microscopic analysis; assay type: functional, cell-based; method in brief: as §2
MCF7 [13] = assay: Cell cycle arrest in human MCF7 cells assessed as accumulation at S phase at 100 nM after 48 hrs by propidium iodide staining based flow cytometric analysis (reference value: 8.77+/-0.9%); assay type: functional
MCF7 [14] = assay: Cell cycle arrest in human MCF7 cells assessed as accumulation at G2/M phase at 100 nM after 48 hrs by propidium iodide staining based flow cytometric analysis (reference value: 52.02+/-5.9%); assay type: functional
MCF7 [15] = assay: Cell cycle arrest in human MCF7 cells assessed as accumulation at G1 phase at 100 nM after 48 hrs by propidium iodide staining based flow cytometric analysis (reference value: 60.22+/-3.1%); assay type: functional
MCF7 [16] = assay: Cell cycle arrest in human MCF7 cells assessed as accumulation at sub-G1 phase at 100 nM after 48 hrs by propidium iodide staining based flow cytometric analysis (reference value: 1.65+/-0.38%); assay type: functional
MCF7 [17] = assay: Antimitotic activity in human MCF7 cells assessed as mitotic catastrophe at 100 nM after 16 hrs using DAPI staining based immunofluorescence analysis; assay type: functional, cell-based; method in brief: as §2
MCF7 [18] = assay: Cell cycle arrest in human MCF7 cells assessed as appearance of polyploidy at 100 nM after 48 hrs by propidium iodide staining based flow cytometric analysis (reference value: 8.33+/-2.5%); assay type: functional

Compound | IC50 (MDA-MB-231 [1]) [nM] | IC50 (MCF7 [2]) [nM] | Activity (MDA-MB-231 [3]) [%] | further results
COc1cc(N2C(=O)[C@H](c3ccccc3)[C@H]2c2ccc(OC)c(OC)c2OC)cc(OC)c1OC | 1960 | 1120 | 6.1 | 
COc1cc(N2C(=O)C(c3ccccc3)C2(c2ccccc2)c2ccccc2)cc(OC)c1OC (stereo unspecified) |  | 3840 |  | 
COc1ccc(C2(c3ccccc3)C(c3ccccc3)C(=O)N2c2cc(OC)c(OC)c(OC)c2)cc1 (stereo unspecified) |  | 430 |  | 
COc1ccc(C2(c3ccc(OC)cc3)C(c3ccccc3)C(=O)N2c2cc(OC)c(OC)c(OC)c2)cc1 (stereo unspecified) |  | 640 |  | 
CCOc1ccc([C@@H]2[C@@H](c3ccccc3)C(=O)N2c2cc(OC)c(OC)c(OC)c2)cc1 (relative stereo) | 830 | 220 | 5.4 | Activity (MCF7 [4]): 7.4%; Activity (MCF7 [5]): Active; Activity (MCF7 [6]): Active; inhibition (Bos taurus): Active; Activity (MCF7 [7]): 9.49%; Activity (MCF7 [8]): 47.53%; Activity (MCF7 [9]): 13.97%; Activity (MCF7 [10]): 21.18%
COc1cc(N2C(=O)[C@H](c3ccccc3)[C@H]2c2ccc(F)cc2)cc(OC)c1OC (relative stereo) | 1140 | 350 | 0 | 
COc1cc(N2C(=O)[C@H](c3ccccc3)[C@H]2c2ccc(N(C)C)cc2)cc(OC)c1OC (relative stereo) | 5660 | 850 |  | Activity (MCF7 [11]): 10.4%
COc1cc(OC)c([C@@H]2[C@@H](c3ccccc3)C(=O)N2c2cc(OC)c(OC)c(OC)c2)c(OC)c1 (relative stereo) | 5740 | 18700 | 0 | 
COc1cc([C@@H]2[C@@H](c3ccccc3)C(=O)N2c2cc(OC)c(OC)c(OC)c2)cc(OC)c1OC (relative stereo) | 65600 | 69800 | 0 | 
COc1cc(OC)c([C@@H]2[C@@H](c3ccccc3)C(=O)N2c2cc(OC)c(OC)c(OC)c2)cc1OC (relative stereo) | 38900 | 46900 | 0 | 
COc1ccc([C@@H]2[C@@H](c3ccccc3)C(=O)N2c2cc(OC)c(OC)c(OC)c2)cc1OC (relative stereo) | 530 | 460 | 0 | Activity (MCF7 [11]): 3%
COc1ccc([C@@H]2[C@@H](c3ccccc3)C(=O)N2c2cc(OC)c(OC)c(OC)c2)cc1Br (relative stereo) |  | 1420 |  | 
COc1cc(N2C(=O)[C@H](c3ccccc3)[C@H]2c2ccc3ccccc3c2)cc(OC)c1OC (relative stereo) |  | 440 |  | 
COc1ccc(/C=C/[C@@H]2[C@@H](c3ccccc3)C(=O)N2c2cc(OC)c(OC)c(OC)c2)cc1 (relative stereo) |  | 1990 |  | 
COc1ccc([C@@H]2[C@@H](c3ccccc3)C(=O)N2Cc2cc(OC)c(OC)c(OC)c2)cc1 (relative stereo) |  | 38600 |  | 
COc1ccc(/C=C\c2cc(OC)c(OC)c(OC)c2)cc1O [COMBRETASTATIN A4] |  | 5 | 4.3 | Activity (MCF7 [12]): Active; Activity (MCF7 [13]): 10.66%; Activity (MCF7 [11]): 5.5%; Activity (MCF7 [14]): 52.02%; Activity (MCF7 [15]): 23.57%; inhibition (Bos taurus): Active; Activity (MCF7 [16]): 9.43%; Activity (MCF7 [17]): Active; Activity (MCF7 [18]): 8.36%
